ChEMBL document CHEMBL3992547, “Antimicrobial activity of rhodanine-3-acetic acid derivatives” (Bioorg Med Chem, 2017)
Values after ≈ are worked out from the molar mass of the structure shown. Active and inactive are the calls of the source. No cut-off for these calls is given here.

Columns and labels:
Staphylococcus aureus [1] = experiment: Antibacterial activity against Staphylococcus aureus CCM 4516/08 incubated for 24 hrs under dark condition by microdilution broth assay; format: functional; settings: CCM 4516/08, 24 h
Procedure, shortened: (§1)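 Broth microdilution per M07-A07, modified, in Mueller-Hinton broth adjusted to pH 7.4 (±0.2). Inoculum is prepared in sterile water to McFarland 0.5 (1.5 × 10⁸ CFU/mL). Plates are incubated in the dark at 35 °C in humid air. MIC is read after 24 and 48 h as at least 95% growth reduction versus control (IC₉₅).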

Trichosporon asahii [2] = experiment: Antifungal activity against Trichosporon asahii 1188 after 24 hrs by microdilution broth assay; format: functional; settings: Trichosporon asahii, 1188, 24 h
Procedure, shortened: (§2)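 Broth microdilution per CLSI M27-A3 and M38-A2 in RPMI 1640 with glutamine, buffered to pH 7.0 with MOPS. Compounds are diluted in DMSO. Final inoculum is 5 × 10³ CFU/mL for yeasts and 0.5–5 × 10⁴ CFU/mL for moulds. Plates are incubated in the dark at 35 °C in humid air and read visually and/or at 540 nm after 24 and 48 h. MIC is ≥80% growth reduction (IC₈₀) for yeasts and ≥50% (IC₅₀) for filamentous fungi.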

[3] = tested on: Mycobacterium tuberculosis; experiment: Antimycobacterial activity against Mycobacterium tuberculosis H37Rv 331/88 measured after 14 days by micromethod; format: functional; settings: H37Rv 331/88, 336 h
Nakaseomyces glabratus [4] = experiment: Antifungal activity against Candida glabrata 20/I after 24 hrs by microdilution broth assay; format: functional; procedure, shortened: as §2
Mycobacterium avium [5] = experiment: Antimycobacterial activity against Mycobacterium avium 330/88 measured after 14 days by micromethod; format: functional; settings: 330/88, 336 h
Pseudomonas aeruginosa = experiment: Antibacterial activity against Pseudomonas aeruginosa CCM 1961 up to 500 uM incubated for 24 to 48 hrs under dark condition by microdilution broth assay; format: functional; procedure, shortened: as §1
Klebsiella pneumoniae [6] = experiment: Antibacterial activity against ESBL positive Klebsiella pneumoniae J 14368/08 up to 500 uM incubated for 24 to 48 hrs under dark condition by microdilution broth assay; format: functional; procedure, shortened: as §1
Aspergillus fumigatus [7] = experiment: Antifungal activity against Aspergillus fumigatus 231 after 48 hrs by microdilution broth assay; format: functional; settings: Aspergillus fumigatus, 231, 48 h; procedure, shortened: as §2
[8] = tested on: Trichophyton mentagrophytes; experiment: Antifungal activity against Trichophyton mentagrophytes 445 after 120 hrs by microdilution broth assay; format: functional; settings: Trichophyton mentagrophytes, 445, 120 h
Procedure, shortened: (§3)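 Broth microdilution per CLSI M38-A2 in RPMI 1640 with glutamine, buffered to pH 7.0 with MOPS, with DMSO as diluent. Final inoculum is 0.5–5 × 10⁴ CFU/mL. Plates are incubated in the dark at 35 °C in humid air and read visually and/or at 540 nm after 72 and 120 h. MIC is at least 50% growth reduction versus control.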

Candida tropicalis [9] = experiment: Antifungal activity against Candida tropicalis 156 after 24 hrs by microdilution broth assay; format: functional; settings: Candida tropicalis, 156, 24 h; procedure, shortened: as §2
[10] = tested on: Mycobacterium tuberculosis; experiment: Antimycobacterial activity against Mycobacterium tuberculosis H37Rv 331/88 measured after 21 days by micromethod; format: functional; settings: H37Rv 331/88, 504 h
Enterococcus [11] = experiment: Antibacterial activity against Enterococcus sp. J 14365/08 incubated for 24 hrs under dark condition by microdilution broth assay; settings: J 14365/08, 24 h
Mycobacterium kansasii [12] = experiment: Antimycobacterial activity against Mycobacterium kansasii isolate 235/80 after 14 days by micromethod; format: functional; settings: isolate 235/80, 336 h
Mycobacterium kansasii [13] = experiment: Antimycobacterial activity against Mycobacterium kansasii isolate 6509/96 after 14 days by micromethod; format: functional; settings: isolate 6509/96, 336 h
[14] = tested on: Staphylococcus epidermidis; experiment: Antibacterial activity against Staphylococcus epidermidis H 6966/08 incubated for 48 hrs under dark condition by microdilution broth assay; format: functional; settings: H 6966/08, 48 h; procedure, shortened: as §1
Escherichia coli [15] = experiment: Antibacterial activity against Escherichia coli CCM 4517 incubated for 24 hrs under dark condition by microdilution broth assay; format: functional; settings: CCM 4517, 24 h; procedure, shortened: as §1
Mycobacterium avium [16] = experiment: Antimycobacterial activity against Mycobacterium avium 330/88 measured after 21 days by micromethod; format: functional; settings: 330/88, 504 h
Enterococcus [17] = experiment: Antibacterial activity against Enterococcus sp. J 14365/08 incubated for 48 hrs under dark condition by microdilution broth assay; settings: J 14365/08, 48 h
Mycobacterium kansasii [18] = experiment: Antimycobacterial activity against Mycobacterium kansasii isolate 235/80 after 7 days by micromethod; format: functional; settings: isolate 235/80, 168 h
Pichia kudriavzevii = experiment: Antifungal activity against Candida krusei E28 after 24 to 48 hrs hrs by microdilution broth assay; format: functional; procedure, shortened: as §2
Mycobacterium kansasii [19] = experiment: Antimycobacterial activity against Mycobacterium kansasii isolate 235/80 after 21 days by micromethod; format: functional; settings: isolate 235/80, 504 h
Staphylococcus aureus [20] = experiment: Antibacterial activity against methicillin-resistant Staphylococcus aureus H 5996/08 incubated for 24 hrs under dark condition by microdilution broth assay; format: functional; settings: H 5996/08, 24 h
Procedure, shortened: (§4)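 Microdilution broth method modified per M07-A07, in Mueller-Hinton broth adjusted to pH 7.4 (±0.2). Inoculum made in sterile water to 0.5 McFarland (1.5 × 10⁸ CFU/mL). Plates incubated in the dark at 35 °C in a humid atmosphere, with reads at 24 and 48 h. MIC taken as at least 95% growth reduction (IC₉₅) versus control.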

[21] = tested on: Trichophyton mentagrophytes; experiment: Antifungal activity against Trichophyton mentagrophytes 445 after 72 hrs by microdilution broth assay; format: functional; settings: Trichophyton mentagrophytes, 445, 72 h; procedure, shortened: as §3
Staphylococcus aureus [22] = experiment: Antibacterial activity against methicillin-resistant Staphylococcus aureus H 5996/08 incubated for 48 hrs under dark condition by microdilution broth assay; format: functional; settings: H 5996/08, 48 h; procedure, shortened: as §4
Nakaseomyces glabratus [23] = experiment: Antifungal activity against Candida glabrata 20/I after 48 hrs by microdilution broth assay; format: functional; procedure, shortened: as §2
Candida tropicalis [24] = experiment: Antifungal activity against Candida tropicalis 156 after 48 hrs by microdilution broth assay; format: functional; settings: Candida tropicalis, 156, 48 h; procedure, shortened: as §2
Aspergillus fumigatus [25] = experiment: Antifungal activity against Aspergillus fumigatus 231 after 24 hrs by microdilution broth assay; format: functional; settings: Aspergillus fumigatus, 231, 24 h; procedure, shortened: as §2
Klebsiella pneumoniae [26] = experiment: Antibacterial activity against Klebsiella pneumoniae D 11750/08 up to 500 uM incubated for 24 to 48 hrs under dark condition by microdilution broth assay; format: functional; procedure, shortened: as §1
Candida albicans [27] = experiment: Antifungal activity against Candida albicans ATCC 44859 after 24 hrs by microdilution broth assay; format: functional; settings: ATCC 44859, 24 h; procedure, shortened: as §2
Staphylococcus aureus [28] = experiment: Antibacterial activity against Staphylococcus aureus CCM 4516/08 incubated for 48 hrs under dark condition by microdilution broth assay; format: functional; settings: CCM 4516/08, 48 h; procedure, shortened: as §1
Candida albicans [29] = experiment: Antifungal activity against Candida albicans ATCC 44859 after 48 hrs by microdilution broth assay; format: functional; settings: ATCC 44859, 48 h; procedure, shortened: as §2
Lichtheimia corymbifera = experiment: Antifungal activity against Absidia corymbifera 272 after 24 to 48 hrs hrs by microdilution broth assay; format: functional; procedure, shortened: as §2
Mycobacterium kansasii [30] = experiment: Antimycobacterial activity against Mycobacterium kansasii isolate 6509/96 after 7 days by micromethod; format: functional; settings: isolate 6509/96, 168 h
[31] = tested on: Staphylococcus epidermidis; experiment: Antibacterial activity against Staphylococcus epidermidis H 6966/08 incubated for 24 hrs under dark condition by microdilution broth assay; format: functional; settings: H 6966/08, 24 h; procedure, shortened: as §1
[32] = Solubility of the compound in Sula's semisynthetic medium up to 1 mM; format: physicochemical
Trichosporon asahii [33] = experiment: Antifungal activity against Trichosporon asahii 1188 after 48 hrs by microdilution broth assay; format: functional; settings: Trichosporon asahii, 1188, 48 h; procedure, shortened: as §2
Mycobacterium kansasii [34] = experiment: Antimycobacterial activity against Mycobacterium kansasii isolate 6509/96 after 21 days by micromethod; format: functional; settings: isolate 6509/96, 504 h
Escherichia coli [35] = experiment: Antibacterial activity against Escherichia coli CCM 4517 incubated for 48 hrs under dark condition by microdilution broth assay; format: functional; settings: CCM 4517, 48 h; procedure, shortened: as §1

Compound | MIC95 (Staphylococcus aureus [1]) | MIC80 (Trichosporon asahii [2]) | MIC [3] | MIC80 (Nakaseomyces glabratus [4]) | MIC (Mycobacterium avium [5]) | Activity (Pseudomonas aeruginosa) | Activity (Klebsiella pneumoniae [6]) | MIC50 (Aspergillus fumigatus [7]) | MIC50 [8] | MIC80 (Candida tropicalis [9]) | MIC [10] | MIC95 (Enterococcus [11]) | MIC (Mycobacterium kansasii [12]) | MIC (Mycobacterium kansasii [13]) | MIC95 [14] | MIC95 (Escherichia coli [15]) | MIC (Mycobacterium avium [16]) | MIC95 (Enterococcus [17]) | MIC (Mycobacterium kansasii [18]) | Activity (Pichia kudriavzevii) | other results
O=C(CN1C(=O)CSC1=S)Nc1ccccc1 | 500 µM (≈ 133 µg/mL) | > 500 µM | 1000 µM (≈ 266 µg/mL) | > 500 µM | 1000 µM (≈ 266 µg/mL) | inactive | inactive | > 500 µM | > 500 µM | 500 µM (≈ 133 µg/mL) | 1000 µM (≈ 266 µg/mL) | 500 µM (≈ 133 µg/mL) | 1000 µM (≈ 266 µg/mL) | 1000 µM (≈ 266 µg/mL) | 500 µM (≈ 133 µg/mL) | > 500 µM | > 1000 µM | 500 µM (≈ 133 µg/mL) | 1000 µM (≈ 266 µg/mL) | inactive | MIC (Mycobacterium kansasii [19]): 1000 µM (≈ 266 µg/mL); MIC95 (Staphylococcus aureus [20]): > 500 µM; MIC50 [21]: > 500 µM; MIC95 (Staphylococcus aureus [22]): > 500 µM; MIC80 (Nakaseomyces glabratus [23]): > 500 µM; MIC80 (Candida tropicalis [24]): 500 µM (≈ 133 µg/mL); MIC50 (Aspergillus fumigatus [25]): > 500 µM; Activity (Klebsiella pneumoniae [26]): inactive; MIC80 (Candida albicans [27]): > 500 µM; MIC95 (Staphylococcus aureus [28]): 500 µM (≈ 133 µg/mL); MIC80 (Candida albicans [29]): > 500 µM; Activity (Lichtheimia corymbifera): inactive; MIC (Mycobacterium kansasii [30]): 1000 µM (≈ 266 µg/mL); MIC95 [31]: 500 µM (≈ 133 µg/mL); solubility [32]: Soluble; MIC80 (Trichosporon asahii [33]): > 500 µM; MIC (Mycobacterium kansasii [34]): 1000 µM (≈ 266 µg/mL); MIC95 (Escherichia coli [35]): > 500 µM
O=C(O)CN1C(=O)/C(=C/c2ccccc2O)SC1=S | 62.5 µM (≈ 18.5 µg/mL) | > 500 µM | 32 µM (≈ 9.45 µg/mL) | > 500 µM | 125 µM (≈ 36.9 µg/mL) | inactive | inactive | > 500 µM | 250 µM (≈ 73.8 µg/mL) | > 500 µM | 32 µM (≈ 9.45 µg/mL) | 125 µM (≈ 36.9 µg/mL) | 62.5 µM (≈ 18.5 µg/mL) | 62.5 µM (≈ 18.5 µg/mL) | 125 µM (≈ 36.9 µg/mL) | 500 µM (≈ 148 µg/mL) | 125 µM (≈ 36.9 µg/mL) | 125 µM (≈ 36.9 µg/mL) | 32 µM (≈ 9.45 µg/mL) | inactive | MIC (Mycobacterium kansasii [19]): 62.5 µM (≈ 18.5 µg/mL); MIC95 (Staphylococcus aureus [20]): 62.5 µM (≈ 18.5 µg/mL); MIC50 [21]: 250 µM (≈ 73.8 µg/mL); MIC95 (Staphylococcus aureus [22]): 62.5 µM (≈ 18.5 µg/mL); MIC80 (Nakaseomyces glabratus [23]): > 500 µM; MIC80 (Candida tropicalis [24]): > 500 µM; MIC50 (Aspergillus fumigatus [25]): > 500 µM; Activity (Klebsiella pneumoniae [26]): inactive; MIC80 (Candida albicans [27]): 500 µM (≈ 148 µg/mL); MIC95 (Staphylococcus aureus [28]): 62.5 µM (≈ 18.5 µg/mL); MIC80 (Candida albicans [29]): 500 µM (≈ 148 µg/mL); Activity (Lichtheimia corymbifera): inactive; MIC (Mycobacterium kansasii [30]): 32 µM (≈ 9.45 µg/mL); MIC95 [31]: 125 µM (≈ 36.9 µg/mL); solubility [32]: Soluble; MIC80 (Trichosporon asahii [33]): > 500 µM; MIC (Mycobacterium kansasii [34]): 62.5 µM (≈ 18.5 µg/mL); MIC95 (Escherichia coli [35]): > 500 µM
